Activity calls are given as the source filed them. The rule behind the calls is not given here.
How the values were obtained:
[1] = system: Rattus norvegicus; test: Neurotoxicity in Sprague-Dawley rat assessed as minimal motor impairment at 30 mg/kg, po after 4 hrs by rotorod test; settings: in vivo
[2] = system: Mus musculus; test: Anticonvulsant activity in CF1 mouse assessed as protection against subcutaneous metrazole-induced seizures at 30 mg/kg, ip after 0.5 hrs; assay type: functional, organism-based; design: dose 30 mg/kg
Summary of the method: (§1)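 Mice given compound i.p. at 30, 100 or 300 mg/kg and tested 0.5 or 4 h after dosing. Seizures were induced by maximal electroshock (MES) or subcutaneous metrazole (ScMet). Prevention of seizures counts as protection. Result is recorded as number of animals protected over number tested.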

[3] = system: Mus musculus; test: Neurotoxicity in CF1 mouse assessed as minimal motor impairment at 100 mg/kg, ip after 4 hrs by rotorod test; assay type: toxicity, organism-based; design: dose 100 mg/kg, route intraperitoneal; settings: in vivo
Summary of the method: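 Rotarod neurotoxicity screen in mice dosed i.p. at 30, 100 or 300 mg/kg, read 0.5 or 4 h after dosing. The animal must stay on a rod rotating at 6 rpm without falling, measured 3 times within 1 min. A fall counts as minimal motor impairment. Result is recorded as impaired animals over animals used.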

[4] = system: Mus musculus; test: Anticonvulsant activity in CF1 mouse assessed as protection against maximal electroshock-induced seizures at 30 mg/kg, ip after 4 hrs; assay type: functional, organism-based; design: dose 30 mg/kg
Summary of the method: as §1

[5] = system: Mus musculus; test: Anticonvulsant activity in CF1 mouse assessed as protection against maximal electroshock-induced seizures at 100 mg/kg, ip after 0.5 hrs; assay type: functional, organism-based; design: dose 100 mg/kg
Summary of the method: as §1

[6] = system: Mus musculus; test: Anticonvulsant activity in CF1 mouse assessed as protection against subcutaneous metrazole-induced seizures at 100 mg/kg, ip after 0.5 hrs; assay type: functional, organism-based; design: dose 100 mg/kg
Summary of the method: as §1

[7] = target: 5-hydroxytryptamine receptor 7 (Homo sapiens, UniProt P34969); test: Displacement of [3H]5-CT from human 5HT7b receptor expressed in HEK293 cells after 1 hr; assay type: cell-based
Chain of 5-hydroxytryptamine receptor 7 (P34969 whole entry): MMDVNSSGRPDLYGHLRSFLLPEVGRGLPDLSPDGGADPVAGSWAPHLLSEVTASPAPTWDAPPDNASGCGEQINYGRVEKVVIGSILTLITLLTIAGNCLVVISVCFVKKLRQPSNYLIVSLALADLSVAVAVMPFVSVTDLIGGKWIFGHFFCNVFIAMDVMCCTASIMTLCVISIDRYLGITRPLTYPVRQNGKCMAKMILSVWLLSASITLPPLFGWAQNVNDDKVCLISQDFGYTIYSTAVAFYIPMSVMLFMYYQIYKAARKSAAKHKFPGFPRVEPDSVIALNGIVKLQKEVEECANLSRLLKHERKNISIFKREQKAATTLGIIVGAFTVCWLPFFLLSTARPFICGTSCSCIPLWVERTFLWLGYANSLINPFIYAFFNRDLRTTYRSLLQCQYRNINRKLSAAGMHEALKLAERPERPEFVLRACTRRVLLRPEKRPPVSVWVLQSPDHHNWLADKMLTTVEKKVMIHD

[8] = target: T1, 5-hydroxytryptamine receptor 1A (Homo sapiens, UniProt P08908); test: Displacement of [3H]8-OH-DPAT from human 5HT1A receptor expressed in HEK293 cells after 1 hr; assay type: cell-based
T1 sequence (P08908 whole entry): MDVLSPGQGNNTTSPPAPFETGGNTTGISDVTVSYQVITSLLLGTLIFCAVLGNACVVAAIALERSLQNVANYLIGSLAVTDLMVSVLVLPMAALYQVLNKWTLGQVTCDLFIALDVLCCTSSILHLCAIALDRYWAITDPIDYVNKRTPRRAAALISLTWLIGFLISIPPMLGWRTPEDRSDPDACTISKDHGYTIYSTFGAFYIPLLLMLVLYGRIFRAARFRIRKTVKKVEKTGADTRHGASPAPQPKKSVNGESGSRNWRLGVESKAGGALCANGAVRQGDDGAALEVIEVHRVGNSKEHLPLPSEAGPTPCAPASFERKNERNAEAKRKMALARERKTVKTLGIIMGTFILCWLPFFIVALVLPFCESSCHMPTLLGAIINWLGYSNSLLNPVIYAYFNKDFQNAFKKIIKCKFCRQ

Ki [7]: 17.4 µM
Ki [8]: 4.5 µM
Structure (SMILES): Cl.Cl.Cl.O=c1c2ccc(Cl)cc2oc2c(CN3CCN(CCO)CC3)cccc12
Activity [1]: Non-toxic
Activity [2]: inactive
Activity [3]: Non-toxic
Activity [4]: inactive
Activity [5]: Active
Activity [6]: inactive

Source: ChEMBL document CHEMBL2401625, “Synthesis and evaluation of pharmacological properties of some new xanthone derivatives with piperazine moiety” (Bioorg Med Chem Lett, 2013)
